Source: ChEMBL document CHEMBL1127483, “Synthesis and structure activity relationships of cis- and trans-2,3,4,4a,9,9a-hexahydro-1H-indeno[2,1-c]pyridines for 5-HT receptor subtypes” (J Med Chem, 1994)

Tests used:
[1] = target: Serotonin 2 (5-HT2) receptor (Rattus norvegicus, UniProt P30994+P08909+P14842); assay: Displacement of [3H]ketanserin from 5-hydroxytryptamine 2 receptor; format: protein assay
[2] = target: 5-hydroxytryptamine receptor 1B (Rattus norvegicus, UniProt P28564); assay: Inhibition of [3H]5-HT binding to 5-hydroxytryptamine 1B receptor
How it was run: (§1)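 [3H]5-HT binding to 5-HT1 sites. The 5-HT1A component was distinguished by masking 5-HT1A sites with 1 µM S-spiroxatrine. Values are geometric means.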

[3] = target: T1, 5-hydroxytryptamine receptor 1A (Rattus norvegicus, UniProt P19327); assay: Binding affinity for 5-hydroxytryptamine 1A receptor with [3H]5-HT; how it was run: as §1
T1 sequence (P19327 whole entry): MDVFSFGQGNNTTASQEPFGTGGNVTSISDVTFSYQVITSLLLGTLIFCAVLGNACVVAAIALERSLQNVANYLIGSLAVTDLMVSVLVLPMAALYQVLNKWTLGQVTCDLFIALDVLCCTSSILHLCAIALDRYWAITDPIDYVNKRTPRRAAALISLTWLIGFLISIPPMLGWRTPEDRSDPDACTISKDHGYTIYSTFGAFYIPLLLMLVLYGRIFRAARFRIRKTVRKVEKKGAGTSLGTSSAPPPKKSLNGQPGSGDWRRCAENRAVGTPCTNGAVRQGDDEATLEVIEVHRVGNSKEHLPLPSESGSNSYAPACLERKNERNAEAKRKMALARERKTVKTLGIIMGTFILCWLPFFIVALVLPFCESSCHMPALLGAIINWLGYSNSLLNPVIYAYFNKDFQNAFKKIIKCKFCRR

Sequence of 5-hydroxytryptamine receptor 1B (P28564 whole entry): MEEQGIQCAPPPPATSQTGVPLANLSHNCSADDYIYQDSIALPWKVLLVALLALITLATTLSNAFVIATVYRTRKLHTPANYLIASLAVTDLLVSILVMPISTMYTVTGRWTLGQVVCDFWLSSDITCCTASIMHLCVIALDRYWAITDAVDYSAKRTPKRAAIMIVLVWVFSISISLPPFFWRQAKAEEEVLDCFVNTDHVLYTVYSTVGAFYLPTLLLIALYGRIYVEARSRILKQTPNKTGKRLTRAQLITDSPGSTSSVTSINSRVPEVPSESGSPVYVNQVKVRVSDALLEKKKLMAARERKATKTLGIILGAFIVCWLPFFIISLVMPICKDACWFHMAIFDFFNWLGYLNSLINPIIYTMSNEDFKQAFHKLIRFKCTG

Row | SMILES | Ki [1] [nM] | Ki [2] [µM] | Ki [3] [nM]
1 | COc1cccc2c1[C@@H]1CCN(CCCCN3C(=O)CC4(CCCC4)CC3=O)C[C@@H]1C2 | 35.9 | 13.6 | 54.5
2 | CCCN1CC[C@H]2c3c(cccc3OC)C[C@@H]2C1 | 688 | 5.01 | 76.2
3 | CCCN(CCC)C1CCc2cccc(O)c2C1 (stereo not given) [8-OH-DPAT] | > 10000 |  | 
4 | COc1cccc2c1[C@@H]1CCN(CCCN3C(=O)CC4(CCCC4)CC3=O)C[C@@H]1C2 | 17.4 | 96.4 | 692
5 | CCCN1CC[C@H]2c3c(cccc3OC)C[C@H]2C1 | 965 | 48.5 | 
6 | COc1cccc2c1C1CCN(CCCCN3C(=O)C4C5C=CC(C6C=CC65)C4C3=O)CC1C2.Cl (trans isomer) | 2.58 | 1.31 | 3.6
7 | COc1cccc2c1[C@@H]1CCN(CCCN3C(=O)CC4(CCCC4)CC3=O)C[C@H]1C2 | 15.9 | 7.36 | 51.2

More lines, now with the values ahead:

Row | Ki [1] [nM] | Ki [2] [µM] | Ki [3] [nM] | SMILES
8 | 3 | 0.845 | 0.891 | COc1cccc2c1C1CCN(CCCN3C(=O)c4ccccc4S3(=O)=O)CC1C2 (stereo not given)
9 | 9.3 | 0.8 | 1.65 | COc1cccc2c1[C@@H]1CCN(CCCCN3C(=O)CC4(CCCC4)CC3=O)C[C@H]1C2
10 | 28.9 | 0.888 | 0.588 | COc1cccc2c1C1CCN(CCNC(=O)c3ccc(F)cc3)CC1C2 (stereo not given)
11 | 33.4 | 0.325 | 1.98 | COc1cccc2c1C1CCN(CCCCN3C(=O)c4ccccc4S3(=O)=O)CC1C2 (stereo not given)
